Experimental data published in ChEMBL document CHEMBL5241123, “Homopurine guanine-rich sequences in complex with N-methyl mesoporphyrin IX form parallel G-quadruplex dimers and display a unique symmetry tetrad” (Bioorg Med Chem, 2023).
Activity calls are given as the source filed them. The calls are words filed in the database; no cut-off is given here.

How the values were obtained:
Assay type in all cases: nucleic-acid assay
[1] = system: Quadruplex DNA; assay: Stabilization and preservation of G-quadruplex homo-purine guanine-rich GA1 (GAGGGAGGGAGGGAAAAGGGGA) DNA (unknown origin) parallel structure conformation at 2 equivalents in 100K buffer by circular dichroism scan analysis; conditions: dose 2.0 equiv
In short: (§1)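 CD scans at 20 °C of ~4 μM annealed DNA, alone or with 2 eq. NMM, in 100K buffer. Range 220-330 nm, 1 cm cuvette, 2 nm bandwidth, five scans averaged.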

[2] = system: Quadruplex DNA; assay: Binding affinity to G-quadruplex homo-purine guanine-rich GA3 (AGGGAAAAGGGGAGGGAAAAGGGGA) DNA (unknown origin) at DNA:compound concentration ratio of 1:2 in 5K buffer by fluorescence titration based analysis
In short: (§2)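 Fluorescence titration at 20 °C in 5K buffer: ~1.0 μM NMM titrated with 140-270 μM annealed DNA to a final [DNA]/[NMM] of at least eight. Excitation 395-398 nm (UV-Vis isosbestic points), emission 560-720 nm. Single-component SVD, fit to 1:1, 1:2 and 2:1 models. Ka is the average of at least three trials.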

[3] = system: Quadruplex DNA; assay: Binding affinity to G-quadruplex homo-purine guanine-rich GA1 (GAGGGAGGGAGGGAAAAGGGGA) DNA (unknown origin) assessed as red shift at 3.3 uM in 5K buffer by UV-Vis titration based analysis
In short: (§3)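 NMM (~3-4 μM, absorbance ~0.5, 1 cm cuvette) in 5K buffer (10 mM LiCaco pH 7.2, 95 mM LiCl, 5 mM KCl), titrated with DNA annealed in 5K buffer (170-470 μM, final [DNA]/[NMM] at least five), 2 min equilibration per addition, spectra 350-480 nm at 20 °C. SVD analysis, fit with NMM concentration fixed. Ka is the average of at least three trials.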

[4] = system: Quadruplex DNA; assay: Binding affinity to G-quadruplex homo-purine guanine-rich GA3 (AGGGAAAAGGGGAGGGAAAAGGGGA) DNA (unknown origin) at DNA:compound concentration ratio of 2:1 in 5K buffer by fluorescence titration based analysis; in short: as §2
[5] = system: Quadruplex DNA; assay: Binding affinity to G-quadruplex homo-purine guanine-rich GA2 (GAGGGAGGGAAAAGGGGAGGGA) DNA (unknown origin) at DNA:compound concentration ratio of 1:1 in 5K buffer by fluorescence titration based analysis; in short: as §2
[6] = system: Quadruplex DNA; assay: Binding affinity to G-quadruplex homo-purine guanine-rich GA3 (AGGGAAAAGGGGAGGGAAAAGGGGA) DNA (unknown origin) at DNA:compound concentration ratio of 1:2 in 5K buffer by UV-Vis titration based analysis; in short: as §3
[7] = system: Quadruplex DNA; assay: Binding affinity to G-quadruplex homo-purine guanine-rich GA1 (GAGGGAGGGAGGGAAAAGGGGA) DNA (unknown origin) at DNA:compound concentration ratio of 1:1 in 5K buffer by fluorescence titration based analysis; in short: as §2
[8] = system: Quadruplex DNA; assay: Stabilization and preservation of G-quadruplex homo-purine guanine-rich GA2 (GAGGGAGGGAAAAGGGGAGGGA) DNA (unknown origin) parallel structure conformation assessed as increase in enthalpy change associated with melting transition at 2 equivalents in 100K buffer by UV-Visible melting analysis; conditions: dose 2.0 equiv
In short: (§4)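 ~4 μM DNA with or without 2 eq. NMM in 100K buffer (10 mM LiCaco pH 7.2, 100 mM KCl), annealed then cooled slowly. UV-Vis melting 20-90 °C, 0.5 or 0.2 °C/min, signal at 295 nm corrected at 335 nm. Tm and ΔH from a two-state fit (hysteresis under 3 °C).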

[9] = system: Quadruplex DNA; assay: Binding affinity to G-quadruplex homo-purine guanine-rich GA2 (GAGGGAGGGAAAAGGGGAGGGA) DNA (unknown origin) at DNA:compound concentration ratio of 2:1 in 5K buffer by fluorescence titration based analysis; in short: as §2
[10] = system: Quadruplex DNA; assay: Stabilization and preservation of G-quadruplex homo-purine guanine-rich GA3 (AGGGAAAAGGGGAGGGAAAAGGGGA) DNA (unknown origin) parallel structure conformation assessed as increase in melting temperature at 2 equivalents in 100K buffer by UV-Visible melting analysis; conditions: dose 2.0 equiv; in short: as §4
[11] = system: Quadruplex DNA; assay: Binding affinity to G-quadruplex homo-purine guanine-rich GA3 (AGGGAAAAGGGGAGGGAAAAGGGGA) DNA (unknown origin) assessed as red shift at 3.3 uM in 5K buffer by circular dichroism scan analysis
[12] = system: Quadruplex DNA; assay: Binding affinity to G-quadruplex homo-purine guanine-rich GA1 (GAGGGAGGGAGGGAAAAGGGGA) DNA (unknown origin) at DNA:compound concentration ratio of 1:2 in 5K buffer by UV-Vis titration based analysis; in short: as §3
[13] = system: Quadruplex DNA; assay: Stabilization and preservation of G-quadruplex homo-purine guanine-rich GA1 (GAGGGAGGGAGGGAAAAGGGGA) DNA (unknown origin) parallel structure conformation assessed as increase in melting temperature at 2 equivalents in 100K buffer by UV-Visible melting analysis; conditions: dose 2.0 equiv; in short: as §4
[14] = system: Quadruplex DNA; assay: Binding affinity to G-quadruplex homo-purine guanine-rich GA2 (GAGGGAGGGAAAAGGGGAGGGA) DNA (unknown origin) assessed as red shift at 3.3 uM in 5K buffer by circular dichroism scan analysis
[15] = system: Quadruplex DNA; assay: Binding affinity to G-quadruplex homo-purine guanine-rich GA2 (GAGGGAGGGAAAAGGGGAGGGA) DNA (unknown origin) at DNA:compound concentration ratio of 1:2 in 5K buffer by fluorescence titration based analysis; in short: as §2
[16] = system: Quadruplex DNA; assay: Binding affinity to G-quadruplex homo-purine guanine-rich GA2 (GAGGGAGGGAAAAGGGGAGGGA) DNA (unknown origin) at DNA:compound concentration ratio of 1:1 in 5K buffer by UV-Vis titration based analysis; in short: as §3
[17] = system: Quadruplex DNA; assay: Binding affinity to G-quadruplex homo-purine guanine-rich GA3 (AGGGAAAAGGGGAGGGAAAAGGGGA) DNA (unknown origin) at DNA:compound concentration ratio of 2:1 in 5K buffer by UV-Vis titration based analysis; in short: as §3
[18] = system: Quadruplex DNA; assay: Binding affinity to G-quadruplex homo-purine guanine-rich GA1 (GAGGGAGGGAGGGAAAAGGGGA) DNA (unknown origin) assessed as hypochromicity at 3.3 uM in 5K buffer by UV-Vis titration based analysis; in short: as §3
[19] = system: Quadruplex DNA; assay: Stabilization and preservation of G-quadruplex homo-purine guanine-rich GA2 (GAGGGAGGGAAAAGGGGAGGGA) DNA (unknown origin) parallel structure conformation assessed as increase in melting temperature at 2 equivalents in 100K buffer by UV-Visible melting analysis; conditions: dose 2.0 equiv; in short: as §4
[20] = system: Quadruplex DNA; assay: Stabilization and preservation of G-quadruplex homo-purine guanine-rich GA3 (AGGGAAAAGGGGAGGGAAAAGGGGA) DNA (unknown origin) parallel structure conformation at 2 equivalents in 100K buffer by native PAGE analysis; conditions: dose 2.0 equiv
In short: (§5)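 Native 15% polyacrylamide gel in 1×TBE plus 10 mM KCl. Samples of ~50 μM DNA, alone or with 2 eq. NMM, in 100K buffer. Run 150 min at 150 V at room temperature after pre-running, with a dT15-dT57 ladder. Stains-All visualization.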

[21] = system: Quadruplex DNA; assay: Stabilization and preservation of G-quadruplex homo-purine guanine-rich GA3 (AGGGAAAAGGGGAGGGAAAAGGGGA) DNA (unknown origin) parallel structure conformation assessed as increase in enthalpy change associated with melting transition at 2 equivalents in 100K buffer by UV-Visible melting analysis; conditions: dose 2.0 equiv; in short: as §4
[22] = system: Quadruplex DNA; assay: Stabilization and preservation of G-quadruplex homo-purine guanine-rich GA1 (GAGGGAGGGAGGGAAAAGGGGA) DNA (unknown origin) parallel structure conformation assessed as increased homogeneity at 2 equivalents in 100K buffer by native PAGE analysis; conditions: dose 2.0 equiv; in short: as §5
[23] = system: Quadruplex DNA; assay: Stabilization and preservation of G-quadruplex homo-purine guanine-rich GA3 (AGGGAAAAGGGGAGGGAAAAGGGGA) DNA (unknown origin) parallel structure conformation at 2 equivalents in 100K buffer by circular dichroism scan analysis; conditions: dose 2.0 equiv; in short: as §1
[24] = system: Quadruplex DNA; assay: Stabilization and preservation of G-quadruplex homo-purine guanine-rich GA2 (GAGGGAGGGAAAAGGGGAGGGA) DNA (unknown origin) parallel structure conformation assessed as elimination of higher order species at 2 equivalents in 100K buffer by native PAGE analysis; conditions: dose 2.0 equiv; in short: as §5
[25] = system: Quadruplex DNA; assay: Binding affinity to G-quadruplex homo-purine guanine-rich GA1 (GAGGGAGGGAGGGAAAAGGGGA) DNA (unknown origin) at DNA:compound concentration ratio of 2:1 in 5K buffer by fluorescence titration based analysis; in short: as §2
[26] = system: Quadruplex DNA; assay: Binding affinity to G-quadruplex homo-purine guanine-rich GA3 (AGGGAAAAGGGGAGGGAAAAGGGGA) DNA (unknown origin) assessed as hypochromicity at 3.3 uM in 5K buffer by circular dichroism scan analysis
[27] = system: Quadruplex DNA; assay: Binding affinity to G-quadruplex homo-purine guanine-rich GA1 (GAGGGAGGGAGGGAAAAGGGGA) DNA (unknown origin) at DNA:compound concentration ratio of 1:2 in 5K buffer by fluorescence titration based analysis; in short: as §2
[28] = system: Quadruplex DNA; assay: Binding affinity to G-quadruplex homo-purine guanine-rich GA1 (GAGGGAGGGAGGGAAAAGGGGA) DNA (unknown origin) at DNA:compound concentration ratio of 1:1 in 5K buffer by UV-Vis titration based analysis; in short: as §3
[29] = system: Quadruplex DNA; assay: Binding affinity to G-quadruplex homo-purine guanine-rich GA2 (GAGGGAGGGAAAAGGGGAGGGA) DNA (unknown origin) assessed as hypochromicity at 3.3 uM in 5K buffer by circular dichroism scan analysis
[30] = system: Quadruplex DNA; assay: Binding affinity to G-quadruplex homo-purine guanine-rich GA1 (GAGGGAGGGAGGGAAAAGGGGA) DNA (unknown origin) at DNA:compound concentration ratio of 2:1 in 5K buffer by UV-Vis titration based analysis; in short: as §3
[31] = system: Quadruplex DNA; assay: Binding affinity to G-quadruplex homo-purine guanine-rich GA3 (AGGGAAAAGGGGAGGGAAAAGGGGA) DNA (unknown origin) at DNA:compound concentration ratio of 1:1 in 5K buffer by fluorescence titration based analysis; in short: as §2
[32] = system: Quadruplex DNA; assay: Stabilization and preservation of G-quadruplex homo-purine guanine-rich GA1 (GAGGGAGGGAGGGAAAAGGGGA) DNA (unknown origin) parallel structure conformation assessed as increase in enthalpy change associated with melting transition at 2 equivalents in 100K buffer by UV-Visible melting analysis; conditions: dose 2.0 equiv; in short: as §4
[33] = system: Quadruplex DNA; assay: Binding affinity to G-quadruplex homo-purine guanine-rich GA3 (AGGGAAAAGGGGAGGGAAAAGGGGA) DNA (unknown origin) at DNA:compound concentration ratio of 1:1 in 5K buffer by UV-Vis titration based analysis; in short: as §3
[34] = system: Quadruplex DNA; assay: Stabilization and preservation of G-quadruplex homo-purine guanine-rich GA2 (GAGGGAGGGAAAAGGGGAGGGA) DNA (unknown origin) parallel structure conformation at 2 equivalents in 100K buffer by circular dichroism scan analysis; conditions: dose 2.0 equiv; in short: as §1

Activity [1]: Active | Ka [2]: 0.2 µM⁻¹ | Activity [3]: 21 nm | Ka [4]: 1.1 µM⁻¹ | Ka [5]: 1 µM⁻¹ | Ka [6]: 0.1 µM⁻¹ | Ka [7]: 0.4 µM⁻¹ | deltaH [8]: 63 kJ/mol | Ka [9]: 3.7 µM⁻¹ | ΔTm [10]: 7 °C | Activity [11]: 21.4 nm | Ka [12]: 0.07 µM⁻¹ | ΔTm [13]: 14.6 °C | Activity [14]: 21.3 nm | Ka [15]: 0.36 µM⁻¹ | Ka [16]: 1.4 µM⁻¹ | Ka [17]: 0.96 µM⁻¹ | Activity [18]: 21% | ΔTm [19]: 13.1 °C | Activity [20]: Active | deltaH [21]: 14 kJ/mol | Activity [22]: Active | Activity [23]: Active | Activity [24]: Active | Ka [25]: 1.1 µM⁻¹ | Activity [26]: 28% | Ka [27]: 0.18 µM⁻¹ | Ka [28]: 0.19 µM⁻¹ | Activity [29]: 19% | Ka [30]: 0.8 µM⁻¹ | Ka [31]: 0.4 µM⁻¹ | deltaH [32]: 81 kJ/mol | Ka [33]: 0.24 µM⁻¹ | Activity [34]: Active
Structure (SMILES): CCC1=C(C)c2cc3c(C)c(CCC(=O)O)c(cc4nc(cc5[nH]c(cc1n2)c(C)c5CC)C(C)=C4CCC(=O)O)n3C
